The source of these data is ChEMBL document CHEMBL1151705, “Novel azalides derived from 16-membered macrolides. Part II: Isolation of the linear 9-formylcarboxylic acid and its sequential macrocyclization with an amino alcohol or an azidoamine” (2008).

Converted amounts (≈) assume the structure as drawn.

What all share (type): functional
Experiment [1] relates to Streptococcus pneumoniae. The experiment can be described thus: Antimicrobial activity against Streptococcus pneumoniae 9 expressing mefA after 20 hrs by agar dilution method. The procedure, abridged: (§1)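 Streptococci, H. influenzae and M. catarrhalis were precultured on blood agar plates. Suspensions of about 10⁶ CFU/ml were inoculated onto sensitivity disk agar supplemented with 5% horse blood and incubated at 37 °C for 20 h. MIC was read as the lowest drug concentration with no visible growth.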
(In agar dilution the substance is mixed into plates at graded concentrations.)

For experiment [2], the system named is Haemophilus influenzae. The experiment can be described thus: Antimicrobial activity against drug-susceptible Haemophilus influenzae 1 after 20 hrs by agar dilution method. The procedure, abridged: as §1
Experiment [3] has as its system Streptococcus pneumoniae. The experiment can be described thus: Antimicrobial activity against drug-susceptible Streptococcus pneumoniae DP1 Type1 after 20 hrs by agar dilution method. Put shortly:
as §1

Experiment [4] deals with Haemophilus influenzae. The experiment can be described thus: Antimicrobial activity against drug-susceptible Haemophilus influenzae 3 after 20 hrs by agar dilution method. The procedure, abridged:
as §1

For experiment [5], the system named is Moraxella catarrhalis. The experiment can be described thus: Antimicrobial activity against drug-susceptible Moraxella catarrhalis 1 after 20 hrs by agar dilution method. Put shortly: as §1
Experiment [6] has as its system Staphylococcus aureus. The experiment can be described thus: Antimicrobial activity against drug-susceptible Staphylococcus aureus 2 after 20 hrs by agar dilution method. Put shortly: (§2)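 Agar dilution MIC. S. aureus seed culture was grown in sensitivity test broth. Cell suspension (about 10⁶ CFU/ml) was inoculated onto sensitivity disk agar with 5% horse blood and incubated at 37 °C for 20 h. MIC was the lowest drug concentration that prevented visible growth.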

Experiment [7] has as its system Streptococcus pneumoniae. The experiment can be described thus: Antimicrobial activity against Streptococcus pneumoniae 8 expressing inducible ermB after 20 hrs by agar dilution method. The procedure, abridged:
as §1

The test system of experiment [8] is Streptococcus pneumoniae. The experiment can be described thus: Antimicrobial activity against drug-susceptible Streptococcus pneumoniae 2 after 20 hrs by agar dilution method. The procedure, abridged: as §1
Experiment [9] relates to Staphylococcus aureus. The experiment can be described thus: Antimicrobial activity against drug-susceptible Staphylococcus aureus 209P JC-1 after 20 hrs by agar dilution method. The procedure, abridged: as §2
Experiment [10] concerns Haemophilus influenzae. The experiment can be described thus: Antimicrobial activity against drug-susceptible Haemophilus influenzae 4 after 20 hrs by agar dilution method. The procedure, abridged: as §1
The test system of experiment [11] is Haemophilus influenzae. The experiment can be described thus: Antimicrobial activity against drug-susceptible Haemophilus influenzae 2 after 20 hrs by agar dilution method. Put shortly:
as §1

The subject of experiment [12] is Streptococcus pneumoniae. The experiment can be described thus: Antimicrobial activity against drug-susceptible Streptococcus pneumoniae 3 after 20 hrs by agar dilution method. The procedure, abridged: as §1
For experiment [13], the system named is Streptococcus pneumoniae. The experiment can be described thus: Antimicrobial activity against Streptococcus pneumoniae 7 expressing inducible ermB after 20 hrs by agar dilution method. The procedure, abridged: as §1
The subject of experiment [14] is Moraxella catarrhalis. The experiment can be described thus: Antimicrobial activity against drug-susceptible Moraxella catarrhalis 2 after 20 hrs by agar dilution method. The procedure, abridged: as §1
Experiment [15] has as its system Streptococcus pyogenes. The experiment can be described thus: Antimicrobial activity against drug-susceptible Streptococcus pyogenes 1 after 20 hrs by agar dilution method. Put shortly: as §1
In experiment [16] the test system is Streptococcus pyogenes. The experiment can be described thus: Antimicrobial activity against Streptococcus pyogenes 3 expressing mefA after 20 hrs by agar dilution method. The procedure, abridged:
as §1

The subject of experiment [17] is Streptococcus pneumoniae. The experiment can be described thus: Antimicrobial activity against Streptococcus pneumoniae 10 expressing mefA after 20 hrs by agar dilution method. The procedure, abridged:
as §1

Experiment [18] has as its system Staphylococcus aureus. The experiment can be described thus: Antimicrobial activity against drug-susceptible Staphylococcus aureus 3 after 20 hrs by agar dilution method. The procedure, abridged: as §2
Experiment [19] deals with Streptococcus pneumoniae. The experiment can be described thus: Antimicrobial activity against Streptococcus pneumoniae 5 constitutively expressing ermB/mefA after 20 hrs by agar dilution method. As to conditions: Streptococcus pneumoniae, 20 h; read-out: MIC. The procedure, abridged:
as §1

Experiment [20] relates to Staphylococcus aureus. The experiment can be described thus: Antimicrobial activity against Staphylococcus aureus 4 constitutively expressing ermA after 20 hrs by agar dilution method. The procedure, abridged: as §2
Experiment [21] concerns Streptococcus pyogenes. The experiment can be described thus: Antimicrobial activity against Streptococcus pyogenes 2 constitutively expressing ermB after 20 hrs by agar dilution method. The procedure, abridged: as §1
The test system of experiment [22] is Staphylococcus aureus. The experiment can be described thus: Antimicrobial activity against Staphylococcus aureus 5 expressing inducible ermB after 20 hrs by agar dilution method. The procedure, abridged:
as §2

Experiment [23] concerns Staphylococcus aureus. The experiment can be described thus: Antimicrobial activity against Staphylococcus aureus 6 expressing inducible ermB after 20 hrs by agar dilution method. Put shortly:
as §2

Experiment [24] relates to Streptococcus pneumoniae. The experiment can be described thus: Antimicrobial activity against Streptococcus pneumoniae 4 constitutively expressing ermB after 20 hrs by agar dilution method. As to conditions: Streptococcus pneumoniae, 20 h; read-out: MIC. The procedure, abridged:
as §1

The test system of experiment [25] is Streptococcus pneumoniae. The experiment can be described thus: Antimicrobial activity against Streptococcus pneumoniae 6 constitutively expressing ermB after 20 hrs by agar dilution method. The conditions noted are these: Streptococcus pneumoniae, 20 h; read-out: MIC. Put shortly:
as §1

The mark [26] stands for this setting: Streptococcus pneumoniae, 20 h, read-out: MIC.
The mark [27] stands for this setting: Haemophilus influenzae, 20 h, read-out: MIC.
[28] abbreviates: Moraxella catarrhalis, 20 h, read-out: MIC.
The mark [29] stands for this setting: Staphylococcus aureus, 20 h, read-out: MIC.

For `CCOC(=O)[C@H]1[C@H](C)O[C@@H](O[C@H]2[C@H](N(C)C)[C@@H](O)[C@H](O[C@H]3[C@@H](CC=O)C[C@@H](C)[C@@H](O)CN(C)CCC(CCCc4cnc5ccccc5c4)NC(=O)C[C@@H](OC(=O)CC)[C@@H]3OC)O[C@@H]2C)C[C@@]1(C)O` (stereo in doubt), the MIC in the experiment with Streptococcus pneumoniae [1] turned out to be 0.06 mg/L (≈ 0.0617 µM); with Haemophilus influenzae [2], 32 mg/L (≈ 32.9 µM); against Streptococcus pneumoniae [3], 0.03 mg/L (≈ 0.0308 µM); in the experiment with Haemophilus influenzae [4], 8 mg/L (≈ 8.22 µM); against Moraxella catarrhalis [5] it was 8 mg/L (≈ 8.22 µM); in the experiment on Staphylococcus aureus [6], 2 mg/L (≈ 2.06 µM). Moreover, the MIC against Streptococcus pneumoniae [7] was determined as 8 mg/L (≈ 8.22 µM); in the experiment on Streptococcus pneumoniae [8], 0.06 mg/L (≈ 0.0617 µM); against Staphylococcus aureus [9], 1 mg/L (≈ 1.03 µM); in the experiment on Haemophilus influenzae [10] it was 16 mg/L (≈ 16.4 µM); with Haemophilus influenzae [11] it was 2 mg/L (≈ 2.06 µM); in the experiment on Streptococcus pneumoniae [12], 0.06 mg/L (≈ 0.0617 µM). Moreover, the MIC with Streptococcus pneumoniae [13] amounted to 8 mg/L (≈ 8.22 µM); in the experiment on Moraxella catarrhalis [14], 4 mg/L (≈ 4.11 µM); in the experiment on Streptococcus pyogenes [15], 0.25 mg/L (≈ 0.257 µM); against Streptococcus pyogenes [16], 1 mg/L (≈ 1.03 µM); against Streptococcus pneumoniae [17] it was 0.06 mg/L (≈ 0.0617 µM); against Staphylococcus aureus [18], 0.5 mg/L (≈ 0.514 µM).
As to `CCOC(=O)[C@H]1[C@H](C)O[C@@H](O[C@H]2[C@H](N(C)C)[C@@H](O)[C@H](O[C@H]3[C@@H](CC=O)C[C@@H](C)[C@@H](O)CN(C)CC(/C=C/Cc4ccnc5ccccc45)CCOC(=O)C[C@@H](OC(=O)CC)[C@@H]3OC)O[C@@H]2C)C[C@@]1(C)O` (stereo in doubt; form 1), the MIC is 0.03 mg/L (≈ 0.0304 µM) in the experiment with Streptococcus pneumoniae [1] (setting [26]); greater than 128 mg/L in the experiment on Streptococcus pneumoniae [19]; greater than 128 mg/L with Staphylococcus aureus [20]; 16 mg/L (≈ 16.2 µM) in the experiment with Haemophilus influenzae [2] (setting [27]); 0.015 mg/L (≈ 0.0152 µM) with Streptococcus pneumoniae [3] (setting [26]); 8 mg/L (≈ 8.11 µM) with Haemophilus influenzae [4] (setting [27]). Besides, the MIC was 1 mg/L (≈ 1.01 µM) in the experiment with Moraxella catarrhalis [5] (setting [28]); greater than 128 mg/L in the experiment on Streptococcus pyogenes [21]; 0.5 mg/L (≈ 0.507 µM) in the experiment on Staphylococcus aureus [6] (setting [29]); 8 mg/L (≈ 8.11 µM) against Streptococcus pneumoniae [7]; 0.03 mg/L (≈ 0.0304 µM) in the experiment on Streptococcus pneumoniae [8] (setting [26]); 0.13 mg/L (≈ 0.132 µM) in the experiment with Staphylococcus aureus [9] (Staphylococcus aureus, 209P, 20 h, read-out: MIC). Also, the MIC in the experiment on Staphylococcus aureus [22] (setting [29]) turned out to be 0.13 mg/L (≈ 0.132 µM); in the experiment with Haemophilus influenzae [10] (setting [27]), 8 mg/L (≈ 8.11 µM); in the experiment on Streptococcus pneumoniae [12] (setting [26]), 0.03 mg/L (≈ 0.0304 µM); against Streptococcus pneumoniae [13], 8 mg/L (≈ 8.11 µM); in the experiment with Staphylococcus aureus [23], 0.25 mg/L (≈ 0.253 µM); in the experiment on Moraxella catarrhalis [14] (setting [28]), 1 mg/L (≈ 1.01 µM). Moreover, the MIC against Streptococcus pyogenes [15] is 0.03 mg/L (≈ 0.0304 µM); with Streptococcus pneumoniae [24] it was greater than 128 mg/L; with Streptococcus pneumoniae [25] it was greater than 128 mg/L; in the experiment with Streptococcus pyogenes [16] (Streptococcus pyogenes, 20 h, read-out: MIC), 0.13 mg/L (≈ 0.132 µM); with Streptococcus pneumoniae [17] (setting [26]) it was 0.03 mg/L (≈ 0.0304 µM); in the experiment on Staphylococcus aureus [18] (setting [29]), 0.13 mg/L (≈ 0.132 µM).
As to `CCOC(=O)[C@H]1[C@H](C)O[C@@H](O[C@H]2[C@H](N(C)C)[C@@H](O)[C@H](O[C@H]3[C@@H](CC=O)C[C@@H](C)[C@@H](O)CN(C)CCC(C/C=C/c4cnc5ccccc5c4)NC(=O)C[C@@H](OC(=O)CC)[C@@H]3OC)O[C@@H]2C)C[C@@]1(C)O` (stereo in doubt; form 2), the MIC against Streptococcus pneumoniae [1] was 0.5 mg/L (≈ 0.515 µM); in the experiment with Haemophilus influenzae [2] it was 64 mg/L (≈ 65.9 µM); in the experiment on Streptococcus pneumoniae [3], 0.13 mg/L (≈ 0.134 µM); in the experiment on Haemophilus influenzae [4] it was 16 mg/L (≈ 16.5 µM); with Moraxella catarrhalis [5], 8 mg/L (≈ 8.24 µM); in the experiment on Staphylococcus aureus [6], 2 mg/L (≈ 2.06 µM). Also, the MIC was greater than 128 mg/L against Streptococcus pneumoniae [7]; 0.25 mg/L (≈ 0.257 µM) in the experiment with Streptococcus pneumoniae [8]; 1 mg/L (≈ 1.03 µM) with Staphylococcus aureus [9]; 1 mg/L (≈ 1.03 µM) with Staphylococcus aureus [22]; 32 mg/L (≈ 32.9 µM) with Haemophilus influenzae [10]; 4 mg/L (≈ 4.12 µM) against Haemophilus influenzae [11]. Also, the MIC against Streptococcus pneumoniae [12] is 0.25 mg/L (≈ 0.257 µM); in the experiment with Streptococcus pneumoniae [13], greater than 128 mg/L; against Moraxella catarrhalis [14], 4 mg/L (≈ 4.12 µM); against Streptococcus pyogenes [15] it was 0.5 mg/L (≈ 0.515 µM); in the experiment on Streptococcus pyogenes [16], 4 mg/L (≈ 4.12 µM); against Streptococcus pneumoniae [17], 0.25 mg/L (≈ 0.257 µM). Moreover, in the experiment with Staphylococcus aureus [18], the MIC was 0.5 mg/L (≈ 0.515 µM).
